Hits are enriched below; roughly 2.2% of the tested compounds scored in any of these assays.
dFosB act: activators of delta FosB homodimer, primary screen, biochemical, fluorescence polarization, TAMRA-CDK5 oligo, single point. Protein FosB (Mus musculus), P13346. purified delta FosB; percent of positive-control signal above neutral wells. activation, % at 25 µM. 340,000 compounds, 0.99% hits. AID 493131, 2011;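 active = mean activation above about 17%, with every replicate also reaching it, limit read from the data, passing the limit was not always enough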
Target sequence (P13346 whole entry, looked up): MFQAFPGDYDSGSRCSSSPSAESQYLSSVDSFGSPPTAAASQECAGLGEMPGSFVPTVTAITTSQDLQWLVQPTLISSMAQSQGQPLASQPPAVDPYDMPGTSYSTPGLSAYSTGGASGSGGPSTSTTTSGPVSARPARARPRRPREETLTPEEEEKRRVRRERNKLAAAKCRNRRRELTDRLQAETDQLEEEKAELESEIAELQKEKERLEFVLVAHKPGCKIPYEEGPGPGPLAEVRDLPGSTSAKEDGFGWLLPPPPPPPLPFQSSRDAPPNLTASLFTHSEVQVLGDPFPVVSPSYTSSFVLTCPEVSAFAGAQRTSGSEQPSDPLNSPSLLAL
CFTR F508del cor: F508del CFTR correction, initial screen, CFBE line, single point. CFBE cells, YFP halide quenching; stimulated with forskolin plus potentiator P3; % fluorescence drop versus neutral controls. activity (quench increase), % at 7.58 µM. 350,000 compounds, 0.36% hits. AID 720511, 2013;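 active = mean added fluorescence quench of at least 8% versus neutral control, with both replicates also reaching 8%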;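 note: cells transiently co-express mutant CFTR-F508del with the halide-sensitive YFP; corrector assay measuring rescue of mutant channel to the surface after 24 h compound exposure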
S100A4 inh HTS: inhibitors of S100A4-myosin IIA peptide binding, primary screen, biochemical, fluorescence polarization, TAMRA-MyoIIA peptide | Protein S100-A4 (Homo sapiens), P26447 | inhibition, % at 10.7 µM | 360,000 compounds, 0.14% hits | AID 652163, 2013;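 active = mean inhibition of at least 70% across replicates, with every replicate also reaching that level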
Target sequence (P26447 whole entry, looked up): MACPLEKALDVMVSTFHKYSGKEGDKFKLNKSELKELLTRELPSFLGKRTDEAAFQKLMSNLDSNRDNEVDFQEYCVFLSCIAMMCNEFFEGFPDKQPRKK
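Material: S100A4 monomer protein / Buffer or medium: 50 mM HEPES pH 7.2, 10 mM CaCl2, 100 mM KCl / Times: 5 min incubation before reading / Benchmarks: neutral control DMSO, positive control TFP / Reagent: labelled myosin peptide probe, 5 nM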
FGF22 binding-1: binders of human FGF22 protein, primary screen, FGF22 synaptogenesis inhibitor project, biophysical, thermal shift, single point. 340,000 compounds, 1.5% hits. activity (Tm shift, normalised), % at 9.99 µM. AID 651658, 2012. recombinant FGF22 thermal shift, SYPRO orange fluorescence; percent of sucrose octasulfate shift, DMSO zero;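 active = mean Tm shift, scaled 0 neutral to 100 positive control, at about 1.3% or above, every replicate too, limit read from the data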
Target sequence (Q9HCT0 whole entry, looked up): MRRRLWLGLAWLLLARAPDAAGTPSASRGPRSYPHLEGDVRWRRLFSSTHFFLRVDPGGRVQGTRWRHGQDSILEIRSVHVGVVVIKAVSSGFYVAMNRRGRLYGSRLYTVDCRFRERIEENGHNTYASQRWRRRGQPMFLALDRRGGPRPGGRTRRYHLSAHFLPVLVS
FGF22 binding-2: binders of human FGF22 protein, dose response, FGF22 synaptogenesis inhibitor project, biophysical, thermal shift, cherry-pick retest; recombinant FGF22 thermal shift, SYPRO orange fluorescence; thermal shift activity, °C (ΔTm) at 38 µM; AID 720646, 2013; shares compounds with FGF22 binding-1; 1,000 compounds, 2% hits;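 active = fitted rise in melting shift crosses a set limit at or below the top valid dose tested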
TSA no protein: compound-only thermal shift signal without protein, dose response, artefact control for FGF22 binder project, biochemical, cherry-picked samples, RT-PCR instrument; shares compounds with FGF22 binding-1; compound-only SYPRO orange thermal shift counter-screen, no protein; AC50, µM (highest dose often 38 µM); 1,000 compounds, 2% hits;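 active = rising signal whose fitted curve reaches the 0.54 level within the top valid dose, showing a melting point, actives reach about 13 µM in these data; inactive = the rest, including activity in the opposite direction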; note: value is where the raw curve crosses a fixed level and not half-maximal
Active calls of the source: *; i = inactive; · = not tested or not shown; ! = repeats disagree; [ ] = dose if it differs, or a comment.

SMILES	dFosB act	CFTR F508del cor	S100A4 inh HTS	FGF22 binding-1	FGF22 binding-2	TSA no protein
CC(=O)N(C)C[C@@H]1Oc2ncc(C#Cc3ccccc3)cc2C(=O)N([C@@H](C)CO)C[C@H]1C	·	0	4	0	·	·
CCC(=O)N1CC2(C1)[C@H](c1ccc(-c3cccc(C)c3)cc1)[C@@H](CO)N2S(C)(=O)=O	·	2	-1	4.5*	-0.015	i
O=C(COC(=O)c1ccccc1Br)NCCC1=CCCCC1	-12	0	-1	24*	0.053	i
CCCC#Cc1cnc2c(c1)C(=O)N([C@H](C)CO)C[C@@H](C)[C@H](CN(C)C(=O)C1CCOCC1)O2	·	3	-18	0	·	·
O=C(C[C@H]1CC[C@@H]2[C@H](COC[C@H](O)CN2S(=O)(=O)c2cccc(F)c2)O1)Nc1ccccc1	·	1	-8	2.0*	0.13[42 µM]	i
O=C(c1ccc(F)cc1)N1CCCCN2[C@H](C1)[C@@H](c1ccc(/C=C/c3ccccc3)cc1)[C@@H]2CO	·	-1	-5	0	·	·
CN1CCC(C)(C(=O)Nc2cccc3c2CCCC3)C1 (configuration not stated)	·	1	7	19*	0.001	i
C[C@@H]1CN([C@@H](C)CO)C(=O)c2cc(NS(=O)(=O)c3cn(C)cn3)ccc2O[C@@H]1CN(C)CC1CC1	·	-2	5	1.4*	0.037[42 µM]	i
O=C1c2ccccc2C(=O)N1CCN1CCCCC1	-1	·	·	·	·	·
O=C(c1cccnc1)N1C[C@@H]2[C@H](c3ccccc31)[C@@H](CO)N2CC1CCCCC1	·	-5	-2	-1	·	·
CCC(=O)N1CC[C@@H]2[C@@H](CO)N(C)c3ccc(-c4ccccc4)cc3[C@@H]21	·	3	-8	-1	·	·
O=c1c(O)c(-c2cc(O)c(O)c(O)c2)oc2cc(O)cc(O)c12	9	5	-11	1.5*	0.12	i
Cc1cccc(-c2c3c(=O)n(C)c(=O)n(C)c3cn2-c2ccccc2O)c1	-5	·	·	·	·	·
Cc1cccn2c(=O)c3cc(C(=O)NC4CCCC4)c(=N)n(Cc4ccc(F)cc4)c3nc12	12	0	-4	0	·	·
C#CCNC(=O)C1=C[C@@H](c2ccc(C#C)cc2)C[C@@H](OCCCCO)O1	-6	-2	·	·	·	·
O=C(N/N=C/c1cccc(O)c1)c1cc(-c2ccc3c(c2)OCO3)n[nH]1	41*	-4	-1	1.9*	0.085	i
O=C(C[C@H]1CC[C@H](NC(=O)Nc2cc(F)ccc2F)[C@@H](CO)O1)Nc1ccc(-c2ccccc2)cc1	·	-3	6	1.6*	0.078[42 µM]	i
COc1cc2oc(-c3ccc(O)cc3)cc(=O)c2c(O)c1OC	8	1	20	10*	-0.085	i
CCCC#Cc1cnc2c(c1)C(=O)N([C@@H](C)CO)C[C@@H](C)[C@@H](CN(C)C(=O)Nc1cccc(F)c1)O2	·	3	-106	0	·	·
Cc1nc2c(C)cccc2cc1C(=O)N/N=C/c1ccc(O)cc1	-11	·	6	2.2*	-0.39	i
C[C@H](CO)N1C[C@H](C)[C@H](CN(C)Cc2ccncc2)OCCCC[C@H](C)Oc2ccc(N(C)C)cc2C1=O	·	-1	-37	-1	·	·
COc1ccc(NC(=O)Nc2ccc3c(c2)C(=O)N([C@H](C)CO)C[C@H](C)[C@@H](CN(C)C(=O)Nc2ccc(F)cc2)OCCCC[C@@H](C)O3)cc1	·	-1	3	1	·	·
O=C(N/N=C/c1ccc[nH]1)c1cc2ccccc2cc1O	0	-1	2	1.8*	0.084	i
CC(C)CC#Cc1cnc2c(c1)C(=O)N([C@@H](C)CO)C[C@@H](C)[C@@H](CN(C)C(=O)Nc1ccccc1F)O2	·	-1	2	0	·	·
CCCn1c(=O)[nH]c(=O)c2c1nc(-c1cccs1)n2CCOC	-2	3	1	4.7*	0.15	i
SMILES	dFosB act	CFTR F508del cor	S100A4 inh HTS	FGF22 binding-1	FGF22 binding-2	TSA no protein
C[C@@H]1CN([C@@H](C)CO)C(=O)c2cc(NC(=O)Cc3cn(C)c4ccccc34)ccc2O[C@H]1CN(C)S(C)(=O)=O	·	-1	-8	2.6*	0.11[42 µM]	i
Fc1ccc(NC(=S)NCCN2CCOCC2)cc1	-7	-1	2	0	·	·
C[C@H](CO)N1C[C@H](C)[C@@H](CN(C)C(=O)Nc2ccccc2)OCCCC[C@H](C)Oc2ccc(NC(=O)Nc3ccc4c(c3)OCO4)cc2C1=O	·	-3	-27	-1	·	·
Cc1c2c(n3c(nc4ccccc43)c1C#N)N(CCN(C)C)CC2	13	1	-5	1.4*	0.03	i
COc1cccc(S(=O)(=O)Nc2ccc3c(c2)[C@@H]2C[C@@H](CC(=O)N[C@@H](C)c4ccccc4)O[C@H](CO)[C@@H]2O3)c1	·	0	-9	0	·	·
O=C(N/N=C/c1ccc(O)c(O)c1)N/N=C/c1ccc(O)c(O)c1	-16	2	1	1.4*	0.13	i
O=C(CNC(=O)c1cccc(Br)c1)N/N=C/c1cc(Br)cc(Br)c1O	4	1	2	1.7*	-0.14	i
Cc1noc(C)c1NC(=O)Nc1ccc2c(c1)C(=O)N(C)[C@H]1CC[C@H](CC(=O)N[C@@H]3CCN(Cc4ccccc4)C3)O[C@@H]1CO2	·	2	8	1.8*	-0.025	i
Cc1ccc(S(=O)(=O)N[C@@H]2CC[C@@H](CC(=O)N3CCC(Cc4ccccc4)CC3)O[C@H]2CO)cc1	·	0	12	0	·	·
COc1cc(NC(=O)c2cccs2)c(OC)cc1NC(=O)Nc1ccc(F)cc1	-6	·	0	1.4*	-0.01	i
C[C@H]1CN([C@@H](C)CO)C(=O)c2cc(NC(=O)Cc3ccccc3)ccc2O[C@H]1CN(C)Cc1ccc2c(c1)OCO2	·	4	-1	3.0*	0.23	i
Cn1c(=O)c2c(-c3ccccc3)n(-c3cc([N+](=O)[O-])ccc3O)cc2n(C)c1=O	·	-3	-5	1.4*	-0.13	i
O=C(NC[C@@H]1[C@H](c2ccccc2)[C@H](CO)N1C(=O)Cc1cccnc1)C1CC1	·	1	3	1.4*	-0.085[42 µM]	i
C[C@@H]1CCCCO[C@@H](CN(C)Cc2ccccc2)[C@@H](C)CN([C@@H](C)CO)C(=O)c2cc(NC(=O)C3CCCCC3)ccc2O1	·	0	1	-1	·	·
CCOc1ccc(NC(=O)CC2C(=O)N(c3ccc(OC)cc3)C(=S)N2Cc2ccccn2)cc1 (configuration not stated)	-4	-1	6	2.0*	-0.19	i
Cc1noc(C)c1S(=O)(=O)Nc1ccc2c(c1)CC(=O)N([C@@H](C)CO)C[C@@H](C)[C@@H](CN(C)Cc1ccc(Cl)c(Cl)c1)O2	·	2	-1	1.5*	0.11[42 µM]	i
COCC(=O)N1C[C@@H](C)[C@H](OC)CN(C)C(=O)c2cc(NC(=O)Nc3ccccc3)ccc2OC[C@H]1C	·	2	-14	0	·	·
